16 molecules from ChEMBL document CHEMBL1156595, “Studies on the antifungal properties of N-thiolated beta-lactams” (2008) can be followed below.

Holding throughout (type): functional
One assay has as its system Kluyveromyces marxianus. Description: Antifungal activity against Candida kefyr ATCC 20409 assessed as growth inhibition zone at 50 ug after 24 hrs by Kirby-Bauer agar diffusion assay. To be noted: ATCC 20409, 24 h, read-out: IZ. The essentials:
(§1)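 Disk diffusion on yeast nitrogen base agar, swabbed with a McFarland 0.5 suspension in saline. 6 mm cellulose disks carried 10 µL of a 5 mg/mL CH2Cl2 stock (50 ug per disk), air-dried, three disks per plate. Plates were sealed and incubated 24 h at 37°C. Cleared inhibition zones were measured and averaged over triplicates.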

A further assay relates to Pichia kudriavzevii. In words: Antifungal activity against Candida krusei ATCC 14243 assessed as growth inhibition zone at 50 ug after 24hrs by Kirby-Bauer agar diffusion assay. To be noted: ATCC 14243, 24 h, read-out: IZ. A digest of the protocol: as §1
(A growth-free zone around the sample is the usual read-out of agar diffusion tests.)

For another assay, the system named is Clavispora lusitaniae. Description: Antifungal activity against Candida lusitaniae ATCC 34449 assessed as growth inhibition zone at 50 ug after 24 by Kirby-Bauer agar diffusion assay. To be noted: read-out: IZ. A digest of the protocol:
as §1

The next assay relates to Candida albicans. In words: Antifungal activity against Candida albicans ATCC 2091 assessed as growth inhibition zone at 50 ug after 24 hrs by Kirby-Bauer agar diffusion assay. The following applies: ATCC 2091, 24 h, read-out: IZ. The essentials:
as §1

The next assay deals with Nakaseomyces glabratus. Description: Antifungal activity against Candida glabrata ATCC 15126 assessed as growth inhibition zone at 50 ug after 24 hrs by Kirby-Bauer agar diffusion assay. The following applies: ATCC 15126, 24 h, read-out: IZ. A digest of the protocol:
as §1

Another assay concerns Candida parapsilosis. Description: Antifungal activity against Candida parapsilosis ATCC 22019 assessed as growth inhibition zone at 50 ug after 24 hrs by Kirby-Bauer agar diffusion assay. To be noted: Lodderomyces parapsilosis, ATCC 22019, 24 h; read-out: IZ. The essentials: as §1
For the next assay, the system named is Cyberlindnera jadinii. In words: Antifungal activity against Candida utilis ATCC 29950 assessed as growth inhibition zone at 50 ug after 24 by Kirby-Bauer agar diffusion assay. To be noted: Williopsis jadinii, read-out: IZ. The essentials:
as §1

In a further assay the test system is Candida tropicalis. Description: Antifungal activity against Candida tropicalis clinical isolate assessed as growth inhibition zone at 50 ug after 24 hrs by Kirby-Bauer agar diffusion assay. The following applies: read-out: IZ. A digest of the protocol:
as §1

In the case of `CO[C@H]1C(=O)N(SC)[C@H]1c1ccc(Br)cc1`, the zone of inhibition at 50 µg/disc was determined as 17 mm with Kluyveromyces marxianus; 0 mm with Pichia kudriavzevii; 17 mm in the assay on Clavispora lusitaniae; 25 mm with Candida albicans; 19 mm in the assay on Nakaseomyces glabratus; 23 mm with Candida parapsilosis. For the same molecule, the zone of inhibition at 50 µg/disc in the assay with Cyberlindnera jadinii was 17 mm; in the assay on Candida tropicalis, 20 mm.
For `CSN1C(=O)[C@H](OC(C)=O)[C@@H]1c1ccccc1`, the zone of inhibition at 50 µg/disc came out at 9 mm in the assay with Kluyveromyces marxianus; 0 mm with Pichia kudriavzevii; 15 mm in the assay on Clavispora lusitaniae; 14 mm in the assay on Candida albicans; 0 mm with Nakaseomyces glabratus; 0 mm in the assay with Candida parapsilosis. The zone of inhibition at 50 µg/disc in the assay on Cyberlindnera jadinii stood at 16 mm; with Candida tropicalis, 15 mm.
`CSN1C(=O)[C@H](Oc2ccccc2)[C@@H]1/C=C/c1ccccc1`: the zone of inhibition at 50 µg/disc in the assay with Kluyveromyces marxianus amounted to 0 mm; in the assay on Pichia kudriavzevii, 0 mm; in the assay with Clavispora lusitaniae, 0 mm; in the assay with Candida albicans, 0 mm; in the assay with Nakaseomyces glabratus, 9 mm; with Candida parapsilosis, 0 mm. Also, the zone of inhibition at 50 µg/disc in the assay with Cyberlindnera jadinii and in the assay on Candida tropicalis was 0 mm in each case.
On to `CO[C@H]1C(=O)N(SC)[C@H]1c1cc(F)c(F)cc1F`, for which the zone of inhibition at 50 µg/disc with Kluyveromyces marxianus was determined as 16 mm; in the assay on Pichia kudriavzevii, 0 mm; in the assay with Clavispora lusitaniae it was 14 mm; with Candida albicans it was 25 mm; in the assay with Nakaseomyces glabratus, 14 mm; in the assay with Candida parapsilosis it was 22 mm. The results for the zone of inhibition at 50 µg/disc with Cyberlindnera jadinii and in the assay with Candida tropicalis were 14 mm and 20 mm, respectively.
Turning to `CO[C@H]1C(=O)N(SC)[C@H]1c1ccccc1F`, the zone of inhibition at 50 µg/disc amounted to 15 mm in the assay on Kluyveromyces marxianus; 0 mm with Pichia kudriavzevii; 0 mm in the assay on Clavispora lusitaniae; 15 mm in the assay on Candida albicans; 0 mm in the assay with Nakaseomyces glabratus; 19 mm in the assay on Candida parapsilosis. In addition, the values for the zone of inhibition at 50 µg/disc in the assay with Cyberlindnera jadinii and with Candida tropicalis were 14 mm and 0 mm, respectively.
`CSN1C(=O)[C@H](OC(C)=O)[C@@H]1/C=C/c1ccccc1`: the zone of inhibition at 50 µg/disc in the assay on Kluyveromyces marxianus is 12 mm; in the assay on Pichia kudriavzevii it was 0 mm; in the assay with Clavispora lusitaniae, 0 mm; with Candida albicans, 0 mm; with Nakaseomyces glabratus, 14 mm; with Candida parapsilosis it was 0 mm. The zone of inhibition at 50 µg/disc is 13 mm in the assay on Cyberlindnera jadinii and 0 mm in the assay on Candida tropicalis.
For the molecule `CO[C@H]1C(=O)N(SC)[C@H]1c1ccccc1Br`, the zone of inhibition at 50 µg/disc in the assay on Kluyveromyces marxianus turned out to be 13 mm; in the assay on Pichia kudriavzevii, 0 mm; with Clavispora lusitaniae, 19 mm; in the assay on Candida albicans it was 25 mm; with Nakaseomyces glabratus, 17 mm; in the assay on Candida parapsilosis, 40 mm. The zone of inhibition at 50 µg/disc with Cyberlindnera jadinii worked out at 25 mm; in the assay with Candida tropicalis, 21 mm.
`CSN1C(=O)[C@@H](OC(C)=O)[C@H]1c1ccccc1`: the zone of inhibition at 50 µg/disc in the assay on Kluyveromyces marxianus came to 0 mm; in the assay with Pichia kudriavzevii, 0 mm; in the assay with Clavispora lusitaniae, 10 mm; with Candida albicans it was 14 mm; with Nakaseomyces glabratus it was 0 mm; in the assay on Candida parapsilosis, 0 mm. Further, the zone of inhibition at 50 µg/disc in the assay with Cyberlindnera jadinii was 16 mm; in the assay on Candida tropicalis, 11 mm.
Consider `CCC(C)SN1C(=O)[C@H](OC)[C@@H]1c1ccccc1Cl` (stereo partly drawn), for which the zone of inhibition at 50 µg/disc worked out at 0 mm with Kluyveromyces marxianus; 0 mm with Pichia kudriavzevii; 0 mm in the assay with Clavispora lusitaniae; 16 mm in the assay on Candida albicans; 0 mm in the assay on Nakaseomyces glabratus; 0 mm in the assay on Candida parapsilosis. In addition, the zone of inhibition at 50 µg/disc worked out at 0 mm in the assay on Cyberlindnera jadinii and 13 mm in the assay on Candida tropicalis.
As to `CO[C@H]1C(=O)N(SC)[C@H]1/C=C/c1ccccc1`, the zone of inhibition at 50 µg/disc was 14 mm in the assay with Kluyveromyces marxianus; 0 mm in the assay on Pichia kudriavzevii; 14 mm with Clavispora lusitaniae; 27 mm with Candida albicans; 16 mm in the assay with Nakaseomyces glabratus; 13 mm with Candida parapsilosis. For the same molecule, the zone of inhibition at 50 µg/disc in the assay on Cyberlindnera jadinii amounted to 19 mm; with Candida tropicalis it was 14 mm.
Take `CO[C@H]1C(=O)N(SC)[C@H]1c1ccc(I)cc1`: the zone of inhibition at 50 µg/disc in the assay on Kluyveromyces marxianus was determined as 19 mm; with Pichia kudriavzevii, 0 mm; in the assay with Clavispora lusitaniae, 20 mm; with Candida albicans it was 16 mm; in the assay on Nakaseomyces glabratus, 22 mm; with Candida parapsilosis, 25 mm. The zone of inhibition at 50 µg/disc with Cyberlindnera jadinii was found to be 20 mm; with Candida tropicalis it was 12 mm.
Take `CO[C@H]1C(=O)N(SC)[C@H]1c1cccc(Cl)c1`: the zone of inhibition at 50 µg/disc with Kluyveromyces marxianus was found to be 13 mm; in the assay with Pichia kudriavzevii, 0 mm; with Clavispora lusitaniae it was 13 mm; in the assay with Candida albicans, 23 mm; in the assay on Nakaseomyces glabratus, 21 mm; in the assay with Candida parapsilosis it was 28 mm. Further, the zone of inhibition at 50 µg/disc was found to be 19 mm in the assay with Cyberlindnera jadinii and 20 mm in the assay with Candida tropicalis.
For `CO[C@H]1C(=O)N(SC)[C@H]1c1cccc(Br)c1`, the zone of inhibition at 50 µg/disc in the assay with Kluyveromyces marxianus came to 14 mm; in the assay with Pichia kudriavzevii it was 0 mm; with Clavispora lusitaniae, 15 mm; in the assay with Candida albicans it was 20 mm; in the assay on Nakaseomyces glabratus, 17 mm; in the assay on Candida parapsilosis, 18 mm. The zone of inhibition at 50 µg/disc is 14 mm with Cyberlindnera jadinii and 18 mm in the assay on Candida tropicalis.
Take `CO[C@H]1C(=O)N(SC)[C@H]1c1cccc(I)c1`: the zone of inhibition at 50 µg/disc was found to be 15 mm in the assay on Kluyveromyces marxianus; 0 mm with Pichia kudriavzevii; 19 mm with Clavispora lusitaniae; 14 mm in the assay on Candida albicans; 19 mm in the assay on Nakaseomyces glabratus; 22 mm with Candida parapsilosis. For the same molecule, the zone of inhibition at 50 µg/disc in the assay with Cyberlindnera jadinii was 15 mm; with Candida tropicalis, 14 mm.
On to `CSN1C(=O)[C@H](Oc2ccccc2)[C@@H]1CCc1ccccc1`, for which the zone of inhibition at 50 µg/disc with Kluyveromyces marxianus came out at 19 mm; with Pichia kudriavzevii, 0 mm; with Clavispora lusitaniae it was 14 mm; in the assay with Candida albicans, 25 mm; in the assay on Nakaseomyces glabratus, 18 mm; with Candida parapsilosis, 14 mm. Besides, the zone of inhibition at 50 µg/disc in the assay on Cyberlindnera jadinii was determined as 21 mm; with Candida tropicalis, 19 mm.
Regarding `CO[C@H]1C(=O)N(SC)[C@H]1CCc1ccccc1`, the zone of inhibition at 50 µg/disc was 24 mm in the assay on Kluyveromyces marxianus; 0 mm in the assay on Pichia kudriavzevii; 15 mm in the assay on Clavispora lusitaniae; 34 mm with Candida albicans; 20 mm in the assay with Nakaseomyces glabratus; 14 mm in the assay on Candida parapsilosis. Moreover, the zone of inhibition at 50 µg/disc in the assay on Cyberlindnera jadinii came out at 28 mm; with Candida tropicalis it was 17 mm.
